# Source: PubChem (Sanford-Burnham Center for Chemical Genomics)
# This is a sample that favours compounds with a hit; in the whole collection about 0.72% have one here.
# bIAP act = intestinal alkaline phosphatase (bovine) activation. purified bovine IAP, CDP-star luminescence, 30 min; active compounds read high; fold of DMSO-control signal, blank-subtracted. activation factor at 20 µM. AID 1016. hit rate 0.17% among 200,000;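 active = activation factor of 2 or more at 20 µM, a signal rise over negative controls twice the positive control's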
# mIAP act = increases mouse intestinal alkaline phosphatase activity; AID 2805; muIAP, CDP-Star luminescence, 30 min; active compounds read high; 1 = vehicle-only enzyme signal, 0 = enzyme-free wells; activation factor at 10 µM; hit rate 0.24% among 330,000;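 active = activation factor of at least 2 at 20 µM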
#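 Assay system: mouse IAP enzyme; Reagent: CDP-Star chemiluminescent phosphatase substrate; Compound: DMSO-dissolved test compounds; Incubation: 30 min, room temperature; Technique: luminescence from enzymatic CDP-Star hydrolysis; Controls: DMSO-only wells and no-enzyme negative control.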
# bIAP inhibitor = intestinal alkaline phosphatase (bovine) inhibition; 190,000 tested, under 10 active; inhibition, % at 20 µM; AID 1019; purified bovine IAP, CDP-star luminescence, 30 min;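 active = over 50% inhibition of intestinal alkaline phosphatase at 20 µM in the single-dose screen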
#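 Incubation: 30 min reaction at room temperature / Material: purified bovine intestinal alkaline phosphatase (IAP) enzyme / Input: enzyme at 1/65,000,000 dilution / Dosing: 20 µM single dose / Signal: CDP-star luminescence signal / Reagent: CDP-star chemiluminescent phosphatase substrate, 30 µM final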
# hIAP activ = human IAP activation; purified human IAP, CDP-Star luminescence, 30 min; active compounds read high; 1 = vehicle-only enzyme, 0 = enzyme-free background; activation factor at 10 µM; hit rate 0.16% among 330,000; AID 2524;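 active = activation factor of the enzyme at least 2-fold when tested at 20 µM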
# Target sequence (P09923 whole entry, looked up): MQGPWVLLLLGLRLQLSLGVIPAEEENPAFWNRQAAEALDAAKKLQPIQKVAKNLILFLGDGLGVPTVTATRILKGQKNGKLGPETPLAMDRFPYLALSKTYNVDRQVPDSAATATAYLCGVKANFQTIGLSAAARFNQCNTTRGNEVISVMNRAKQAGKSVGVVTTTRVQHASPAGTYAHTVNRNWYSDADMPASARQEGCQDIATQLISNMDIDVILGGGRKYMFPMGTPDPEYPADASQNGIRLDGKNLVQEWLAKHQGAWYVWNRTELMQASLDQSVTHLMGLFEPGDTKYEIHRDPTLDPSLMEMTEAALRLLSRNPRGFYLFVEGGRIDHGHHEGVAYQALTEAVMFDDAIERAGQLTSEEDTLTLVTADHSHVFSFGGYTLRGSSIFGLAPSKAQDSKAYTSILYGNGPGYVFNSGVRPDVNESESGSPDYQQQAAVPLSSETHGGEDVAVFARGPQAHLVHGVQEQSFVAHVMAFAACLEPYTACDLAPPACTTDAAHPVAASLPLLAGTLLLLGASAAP
# hIAP block = human IAP inhibition. purified IAP, CDP-Star luminescence, 30 min. inhibition, % at 10 µM. hit rate 0.12% among 330,000. AID 2544;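 active = inhibition reaching a set limit with compound at 10 µM in the primary screen, cut at about 35% in these data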;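 also: plate controls were DMSO wells with enzyme for no effect and no-enzyme buffer wells for full effect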
# mIAP inh = blocks mouse intestinal alkaline phosphatase; purified mouse IAP, CDP-Star luminescence, 30 min; hit rate 0.2% among 330,000; inhibition, % at 10 µM;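 active = inhibition of at least 40% at 10 µM in the primary screen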;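 also: plate controls were DMSO with enzyme for no effect and no enzyme wells for full effect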
# Starred values were filed as active, the others as inactive; · = no result given.
SMILES,bIAP act,mIAP act,bIAP inhibitor,hIAP activ,hIAP block,mIAP inh
Cc1ccc(NC2=NC3(CCCCC3)N=C(N)N2)c(C)c1,3.7*,1.14,-272.5,1.49,-49.4,-14.2
CCN(c1ccccc1)S(=O)(=O)c1ccc(C(=O)NCc2ccco2)cc1,·,0.996,·,0.989,1.1,0.4
COc1ccc(S(=O)(=O)N2CCC(C(=O)Nc3cccc(Cl)c3)CC2)cc1OC,1,2.76*,0.9,1.11,-10.7,-176.0
CCc1c(C(=O)Nc2cc(C)ccc2OC)[nH]c(C)c1C(C)=O,0.9,0.973,7.2,0.898,10.2,2.7
COc1ccccc1N(CC(=O)Nc1ccc(Cc2ccncc2)cc1)S(=O)(=O)c1ccccc1,·,1.22,·,1.23,-23.3,-22.2
Cc1cc(C)nc(NC(=O)COc2cc(Cl)cc(Cl)c2)n1,0.9,0.941,12.7,0.945,5.5,5.9
CCCC(=O)Nc1nnc(-c2ccco2)s1,1,0.913,4.5,1.02,-2.2,8.7
Cc1ccc(N2CCN(C(=O)CCc3nc4ccccc4[nH]3)CC2)c(C)c1,2.7*,1.41,-165.8,1.06,-6.0,-41.2
CCn1c(=O)c(C(=O)NNC(=O)c2ccc(Cl)cc2Cl)c(O)c2ccccc21,·,0.839,·,1.49,-48.9,16.1
COc1ccc(NC(=O)Nc2cccc(OC)c2)cc1,·,1.67,·,0.952,4.8,-66.5
CCCCC(CC)CNC(=O)C(Cc1ccccc1)NS(=O)(=O)c1ccc2c(c1)CCC(=O)N2 (centres undefined),0.8,2.2*,16.5,1.15,-15.4,-119.8
CC(NC(=O)NC1CCCCC1)C(c1cccs1)N1CCN(c2ccccc2)CC1 (centres undefined),1.3,2*,-32.2,0.785,21.5,-100.0
COc1ccccc1CC(Cc1nc2ccccc2[nH]1)c1nc2ccccc2[nH]1 (centres undefined),3.6*,1.49,-259.2,1.63,-62.9,-48.6
COc1ccc(CNC(=O)CNC(=O)c2ccc(C(C)(C)C)cc2)cc1OC,·,0.99,·,0.953,4.7,1.0
COc1ccc(CCNC(=O)c2cc(-c3ccccc3)c(N3CCOCC3)s2)cc1OC,·,2.15*,·,1.43,-43.3,-115.2
CC(C)(C)c1ccc(NC(=O)Nc2ccc(OCC(=O)N3CCOCC3)cc2)cc1,1.3,2.08*,-29.3,1.05,-5.1,-107.8
COc1ccc(NC(=O)CN2CCC(C(N)=O)(N3CCCCC3)CC2)cc1,1.1,0.965,-10.0,0.966,3.4,3.5
CC(=O)c1cccc(NC(=O)C2CCCN(S(=O)(=O)c3ccc(F)cc3)C2)c1 (centres undefined),0.9,1.03,13.0,1.14,-14.2,-3.0
CC1CCCN(C(C(=O)Nc2ccc3c(c2)OCO3)c2ccccc2)C1 (centres undefined),2.1*,1.31,-113.4,0.761,23.9,-31.5
Oc1ccc(-c2nc(-c3ccc(O)c(O)c3)cs2)cc1,0.8,0.676,15.6,0.624,37.6*,32.4
O=C1CC(c2ccc(O)cc2)Oc2cc(O)cc(O)c21 (centres undefined),1.1,1.01,-12.7,1.02,-2.5,-1.4
S=C(NCCN(C1CCCCC1)C1CCCC1)Nc1cccc(Cl)c1,·,2.02*,·,1.12,-11.7,-101.9
O=C(O)C1C2C=CC(O2)C1C(=O)Nc1ccc2c(c1)OCCO2 (centres undefined),1,0.897,2.1,0.974,2.6,10.3
COCCN(C(=O)Cc1cccs1)C(C(=O)NCc1ccc(OC)cc1)c1ccc(C(C)C)cc1 (centres undefined),2.1*,1.24,-114.8,1.13,-13.1,-23.7
Cc1ccc(NC(=O)CN(C)C(=O)C(C)OC(=O)CNC(=O)c2ccc(Cl)c([N+](=O)[O-])c2)cc1 (centres undefined),·,0.97,·,0.949,5.1,3.0
CCOc1ccc(C(=O)N/N=C/c2ccccc2[N+](=O)[O-])cc1,2*,1.1,-101.4,1.12,-12.5,-10.1
O=C1C2C3CC(C(Br)C3Br)C2C(=O)N1CC1CCCO1 (centres undefined),·,1.13,·,1.33,-33.3,-13.2
S=C(Nc1cc(Cl)cc(Cl)c1)NC1CCN(Cc2ccccc2)CC1,·,3.21*,·,0.919,8.1,-220.6
Cc1ccccc1CN1CCC(CNC(=O)Nc2ccc(F)cc2F)CC1,·,1.38,·,1.16,-15.5,-37.9
